Measured values reported in PubChem BioAssay AID871 (The Scripps Research Institute Molecular Screening Center, 2007).
About 1,800 (0.95%) of roughly 190,000 compounds were called active.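 The calls were made as follows: active = activation above the screen-wide mean of compound activation plus 3 SD (cut at about 130% in these data); inactive = the rest.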 For the sample, actives were picked, then their nearest neighbours and some compounds at random.

Experiment: enhancers of STAT3 transcriptional signaling – U3A cells, luciferase, luminescence, MLSCN library, primary screen (AID 871);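 also: 0% = background luminescence of wells with medium and substrate only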
Conditions: IL-6 STAT3-luciferase reporter, at 5.6 µM, active compounds read high, 100% = signal with IL-6 EC80 alone
In short: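 Test system: human U3A cells carrying STAT3-luciferase construct; control set: IL-6-only wells as 100% reference; timing: compound pre-incubation 1 h before IL-6, then 6 h stimulation at 37 °C; also added: IL-6 stimulus at 33 ng/mL final; evaluation: % activation versus median of IL-6-stimulated wells; detection: reporter luminescence signal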

Activation (% of control), inactive:
O=C(/C=C/c1ccccc1)Nc1nnc(SCC(=O)c2ccc3ccccc3c2)s1 104%
CCOC(=O)C1(Cc2cccc(OC)c2)CCN(Cc2csc(C(C)=O)c2)CC1 92.5%
C=Cn1c(C(=O)O)ccc1-c1ccc(OC)cc1 103%
COc1cccc(NC(=O)c2ccc3c(SCC(=O)O)c4c(nc3c2)CCCC4)c1 106%
COCCCNC(=O)C1CCC(CNS(=O)(=O)c2ccc(OC)cc2)CC1 (stereo unspecified) 99.2%
C/C(=N\NC(=O)CSc1nc2ccccc2c(=O)n1-c1ccccc1C)c1cccs1 105%
Cc1nc2ccccc2cc1OCc1ccc(F)cc1 44.1%
Cc1ccn(-c2cccc(-n3ccc(C)n3)n2)n1 93.6%
CC(C)CNC(=O)/C=C/C(=O)O 103%
Cc1ccccc1CC1(CO)CCCN(Cc2ccc3c(c2)OCCO3)C1 (stereo unspecified) 93.5%
O=C(NCC1CCCCC1)c1cc(S(=O)(=O)N2CCCCC2)ccc1N1CCOCC1 104%
COc1ccc(C2C(C(C)=O)=C(O)C(=O)N2Cc2cccnc2)cc1 (stereo unspecified) 100%
COc1cccc2sc(Nc3nc(C)c(C(C)=O)s3)nc12 108%
Cc1ccc(OCc2n[nH]c(=S)n2-c2ccccc2)cc1 105%
COc1ccc(CC(=O)Nc2ccccc2NC(=O)c2ccco2)cc1OC 100%
C=CCn1c(-c2sc(-c3ccccc3)nc2C)n[nH]c1=S 94.6%
CCOC(=O)CNC(=O)/C=C/c1c(Cl)cccc1Cl 86.6%
CCc1c(C)nc2c(OC)cccc2c1Cl 101%
O=C(NNC1=C(C(=O)C(F)(F)F)CCC1)c1ccncc1 95.6%
NC(=O)Cn1nc([N+](=O)[O-])nc1Oc1ccc(Br)cc1 93.7%
Cc1ccc2nsnc2c1NC(=O)c1ccccc1[N+](=O)[O-] 99.5%
CC(C)C(=O)Nc1cccc(NC(=O)c2ccc([N+](=O)[O-])cc2Cl)c1 106%
COc1ccc(/C=C(/CC(=O)Nc2ccc(C)cc2)c2nc3ccccc3s2)cc1 103%
CCCC(=O)N1CCc2[nH]c3ccccc3c2C1 99.4%
CCCCCCC(=O)Nc1nc(C)c(-c2csc(Nc3cccc(OC)c3)n2)s1 99.6%
O=C(NCC1CCN(Cc2ccccc2Cl)CC1)Nc1cccc(Cl)c1 102%
CC1CCC2(CC1)NC(=O)N(Cc1nnc(-c3cccs3)o1)C2=O (stereo unspecified) 96.4%
Cc1nc2scc(-c3cccs3)c2c(=O)n1N 97.7%
Cc1ccc(NC(=O)c2sc3nc(N)c(C#N)cc3c2N)cc1 100%
CC(C)(C)N(Cc1ccccc1)C(=O)COC(=O)CCc1c[nH]c2ccccc12 87.1%
COc1cc(NC(=S)NCc2ccco2)c(OC)cc1Cl 95.6%
O=C(Nc1ccccc1)Nc1nc2ccccc2s1 100%
COc1cc2c(cc1OC)CN(C(=O)c1cc(=O)c3ccccc3o1)CC2 92.7%
O=C(CNC1CCCCC1)NCC1(c2ccccc2)CCCC1 112%
c1ccc(-c2nnc(SCc3nc4ccccc4[nH]3)o2)cc1 109%
Cc1cccc(OP(=O)(Nc2c(C)n(C)n(-c3ccccc3)c2=O)Oc2cccc(C)c2)c1 98.3%
O=C(c1ccncc1)N1CCN(c2ccc3ccccc3n2)CC1 90%
Cc1ccnc(NC(=O)Cn2ccc([N+](=O)[O-])n2)c1 96.1%
Fc1ccc(-c2nnc(CSc3nnc(-c4ccc5c(c4)OCO5)o3)o2)cc1 102%
COc1ccc(C=Nc2cccc3ncccc23)cc1 109%
CCS(=O)(=O)N1CCC(C(=O)N2CCN(c3ccccc3)CC2)CC1 103%
CC(=O)C1=C(C)NC2=C(C(=O)CC(C)(C)C2)C1C (stereo unspecified) 97%
COc1ccc(CN2CCN(Cc3cn(C)nc3-c3ccccc3)CC2CCO)c(C)c1C (stereo unspecified) 105%
CCC1C(=O)c2ccccc2N(C)C1=O (stereo unspecified) 110%
Fc1cc(F)c2nc(Nc3nc4c(F)cccc4s3)sc2c1 129%
Cc1ccc(-c2cc(C(=O)N3CCc4ccccc4C3)no2)cc1 98.3%
CN(C)S(=O)(=O)c1cccc(NC(=S)NCc2ccc3c(c2)OCO3)c1 95.2%
Cc1ccc(S(=O)(=O)C(C#N)c2nc3ccccc3nc2N2CCCC2)cc1C (stereo unspecified) 92.7%
CCOc1ccc(-n2c(SCC(=O)NC3CCS(=O)(=O)C3)nnc2-c2cccnc2)cc1 (stereo unspecified) 99.7%
Cc1nc(C)c(C(=O)Nc2cccc(C)c2C)o1 105%
C[n+]1ccc(/C=C/c2c[nH]c3ccccc23)cc1 115%
O=S1(=O)CC/C(=N\Nc2ccc(F)cc2)c2ccsc21 80.3%

Activation (% of control), active:
CCCCC(=O)Nc1nc(C)c(-c2csc(Nc3ccc(Cl)cc3)n2)s1 149%
O=C(Nc1ccc2cn[nH]c2c1)c1ccc(S(=O)(=O)N2CCOCC2)cc1 135%
CCOC(=O)CN(C)Cc1c[nH]c2ccccc12 137%
CN1CCN(c2ccc([N+](=O)[O-])c(Sc3nc4ccccc4[nH]3)c2)CC1 137%
Cc1cccc(N(CC(=O)N=Nc2c(O)[nH]c3ccccc23)S(C)(=O)=O)c1C 140%
CC(=O)Nc1ccc(NC(=O)COc2ccccc2C(=O)Nc2cccc(Cl)c2Cl)cc1 136%
CN1C(=O)/C(=C\c2cc(Br)cs2)c2ccccc21 178%
O=[N+]([O-])c1ccc(N2CCN(S(=O)(=O)c3ccc4ccccc4c3)CC2)cc1NCc1ccco1 154%
N#Cc1ccccc1NC(=O)COc1c(Br)cc(Br)c2cccnc12 151%
COc1ccc(C2C(C(C)=O)=C(O)C(=O)N2c2nccs2)cc1 (stereo unspecified) 134%
COCCn1c(C)cc(C2=NNC(=Nc3ccc(F)cc3)SC2)c1C 133%
Cc1ccc(C(=O)N/C(=C/c2ccco2)C(=O)NCCc2c[nH]c3ccccc23)cc1C 134%
NNc1nc2c(Cl)cccc2s1 134%
CCOC(=O)C1CCN(c2ncnc3c2oc2ccc(Br)cc23)CC1 141%
